What was measured:
Colon 26 = experiment: In vitro inhibitory activity against murine colon carcinoma C26-10 cell line; assay type: functional, cell-based; conditions: Mus musculus
Procedure, shortened: (§1)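 Monolayer cultures in RPMI 1640 with 5% heat-inactivated FCS and 2 mM L-glutamine, 37 °C, 5% CO2. Seeded at 5,000–20,000 cells/well according to doubling time, in gentamicin-containing medium. Compounds dissolved in DMSO and tested at five 10-fold dilutions from a top final concentration of 10⁻⁴ M for 72 h. Cells were TCA-fixed and stained with SRB, with OD read at 492 nm (NCI protocol). IC50 is the concentration giving 50% growth inhibition.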

WiDr = experiment: In vitro inhibitory activity against human colon carcinoma WiDr cell line;; assay type: functional, cell-based; procedure, shortened: as §1
[1] = test system: Lewis lung carcinoma cell line; experiment: In vitro inhibitory activity against LL murine NSCLC cell line;; assay type: functional, cell-based; conditions: Mus musculus; procedure, shortened: as §1
Rattus norvegicus [2] = experiment: In vivo anti-inflammatory activity against carrageenan-induced paw edema assay in rats at dose 0.15 mM/kg; assay type: functional
Procedure, shortened: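 Fisher 344 rats of either sex, excluding pregnant females, six animals per group with two groups per compound. Edema induced by intradermal injection of 0.1 mL of 2% carrageenin (type K100) in saline into the right paw. Compound given ip as a single 0.15 mmol/kg dose at the same time. Paw edema measured 3.5 h later. Indomethacin served as the reference drug.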

H322 = experiment: In vitro inhibitory activity against H322 human NSCLC cell line; assay type: functional, cell-based; conditions: NCI-H322; procedure, shortened: as §1
UMSCC22B = experiment: In vitro inhibitory activity against human and neck squamous cell carcinoma UMSCC-22B cell line; assay type: functional, cell-based; procedure, shortened: as §1
A2780 = experiment: In vitro inhibitory activity against human ovarian cancer A2780 cell line; assay type: functional, cell-based; procedure, shortened: as §1
Rattus norvegicus [3] = experiment: In vivo anti-inflammatory activity against carrageenan-induced paw edema assay in rats at dose 0.11 mM/kg; assay type: functional

| Compound | IC50 (Colon 26) | IC50 (WiDr) | IC50 [1] | IC50 (H322) | IC50 (UMSCC22B) | IC50 (A2780) | Inhibition (Rattus norvegicus [2]) | Inhibition (Rattus norvegicus [3]) |
| --- | --- | --- | --- | --- | --- | --- | --- | --- |
| COc1ccc2c(c1)c(CC(=O)O)c(C)n2C(=O)c1ccc(Cl)cc1 [INDOMETHACIN] | – | – | – | – | – | – | – | 53.3% |
| CCCCCCCCCCCCCCCCCC[C@H](N)[C@H](O)CO | 3.97 µM | 3.47 µM | 3.47 µM | 1710 nM | 2340 nM | 2710 nM | 79.6% | – |
| CCCCCCCCCCCCCCCCCC[C@@H](N)[C@@H](O)CO | 21.5 µM | 13.3 µM | 10.6 µM | 24400 nM | 3500 nM | 32800 nM | 80.04% | – |
| CCCCCCCCCCCCCCC(N)CN (stereo not drawn) | 3.3 µM | 24.2 µM | 2.93 µM | 2940 nM | 1890 nM | 2790 nM | 93.5% | – |

More lines, main results first:

| IC50 (Colon 26) | IC50 (WiDr) | IC50 [1] | IC50 (H322) | IC50 (UMSCC22B) | IC50 (A2780) | Compound | Inhibition (Rattus norvegicus [2]) | Inhibition (Rattus norvegicus [3]) |
| --- | --- | --- | --- | --- | --- | --- | --- | --- |
| 3.58 µM | 2.99 µM | 1.87 µM | 1520 nM | 2490 nM | 2630 nM | CCCCCCCCCCCCCC[C@@H](N)[C@@H](O)CO | 85.3% | – |
| 3.68 µM | 2.76 µM | 2.86 µM | 1450 nM | 1890 nM | 2660 nM | CCCCCCCCCCCCCC[C@H](N)[C@H](O)CO | 81.1% | – |
| 29.3 µM | 20.8 µM | 24.2 µM | 18000 nM | 23800 nM | 30400 nM | CCCCCCCCCCCCCC[C@H](NC(=O)OC(C)(C)C)[C@H](O)CO | 45.2% | – |
